# Laboratory results reported in ChEMBL document CHEMBL4261561, “Thiosemicarbazone-based selective proliferation inactivators inhibit gastric cancer cell growth, invasion, and migration” (Medchemcomm, 2017).
# Activity calls are given as the source filed them. The calls are words filed in the database; no cut-off is given here.
# Tests used:
# MGC-803 [1] = experiment: Antiproliferative activity against human MGC803 cells after 72 hrs by MTT assay; format: functional, cell-based; settings: MGC-803, 72 h
# How it was run: (§1)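 Exponentially growing cells were seeded at about 3×10^3 per well and left 24 h, then given fresh medium with a range of compound concentrations for 72 h. MTT solution (5 mg/mL) was added for another 4 h. Medium was removed, formazan was dissolved in DMSO, and absorbance was read at 570 nm. IC50 was derived statistically.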
# SMMC-7721 = experiment: Antiproliferative activity against human SMMC7721 cells after 72 hrs by MTT assay; format: functional, cell-based; settings: SMMC-7721, 72 h; how it was run: as §1
# MCF7 = experiment: Antiproliferative activity against human MCF7 cells after 72 hrs by MTT assay; format: functional, cell-based; settings: MCF7, 72 h; how it was run: as §1
# MGC-803 [2] = experiment: Cell cycle arrest in human MGC803 cells assessed as accumulation at G1 phase at 0.1 uM after 48 hrs by propidium iodide staining-based flow cytometric method (reference value: 60.55%); format: functional
# GES1 = experiment: Cytotoxicity against human GES-1 cells after 72 hrs by MTT assay; format: cell-based; settings: GES1, 72 h; how it was run: as §1
# MGC-803 [3] = experiment: Potency index, ratio of 3-AP IC50 to test compound IC50 for human MGC803 cells after 72 hrs by MTT assay; format: functional
# MGC-803 [4] = experiment: Anticlonogenic activity against human MGC803 cells at 0.1 to 0.5 uM after 7 to 14 days by crystal violet staining based assay; format: functional, cell-based
# How it was run: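 MGC-803 cells were seeded at about 1×10^3 per well and left 24 h, then grown 14 days in fresh medium with varied compound concentrations. Cells were PBS-washed, fixed in 4% paraformaldehyde for 30 min, and stained with 1% crystal violet for 30 min at 37°C before colonies were washed clear.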
# MGC-803 [5] = experiment: Cell cycle arrest in human MGC803 cells assessed as accumulation at S phase at 0.1 uM after 48 hrs by propidium iodide staining-based flow cytometric method (reference value: 28.84%); format: functional
# MGC-803 [6] = experiment: Cell cycle arrest in human MGC803 cells assessed as accumulation at G2 phase at 0.1 uM after 48 hrs by propidium iodide staining-based flow cytometric method (reference value: 10.60%); format: functional
# MGC-803 [7] = experiment: Cell cycle arrest in human MGC803 cells assessed as accumulation at G1 phase at 0.25 uM after 48 hrs by propidium iodide staining-based flow cytometric method (reference value: 60.55%); format: functional
# MGC-803 [8] = experiment: Cell cycle arrest in human MGC803 cells assessed as accumulation at S phase at 0.25 uM after 48 hrs by propidium iodide staining-based flow cytometric method (reference value: 28.84%); format: functional
# MGC-803 [9] = experiment: Cell cycle arrest in human MGC803 cells assessed as accumulation at G2 phase at 0.25 uM after 48 hrs by propidium iodide staining-based flow cytometric method (reference value: 10.60%); format: functional
# MGC-803 [10] = experiment: Cell cycle arrest in human MGC803 cells assessed as accumulation at G1 phase at 0.5 uM after 48 hrs by propidium iodide staining-based flow cytometric method (reference value: 60.55%); format: functional
# MGC-803 [11] = experiment: Cell cycle arrest in human MGC803 cells assessed as accumulation at S phase at 0.5 uM after 48 hrs by propidium iodide staining-based flow cytometric method (reference value: 28.84%); format: functional
# MGC-803 [12] = experiment: Cell cycle arrest in human MGC803 cells assessed as accumulation at G2 phase at 0.5 uM after 48 hrs by propidium iodide staining-based flow cytometric method (reference value: 10.60%); format: functional
# MGC-803 [13] = experiment: Up-regulation of E-cadherin protein expression in human MGC803 cells up to 0.5 uM after 48 hrs by Western blot analysis; format: functional, cell-based
# How it was run: (§2)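 Treated MGC-803 cells were lysed on ice for 30 min in NP-40/SDS/deoxycholate/PMSF buffer. Equal protein was separated by SDS-PAGE and transferred to 0.22 µm nitrocellulose. Membranes were blocked 2 h in 5% nonfat milk/PBS, probed with primary antibody at 4°C overnight, then incubated with secondary antibody for 2 h.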
# MGC-803 [14] = experiment: Down regulation of N-cadherin protein expression in human MGC803 cells up to 0.5 uM after 48 hrs by Western blot analysis; format: functional, cell-based; how it was run: as §2
# MGC-803 [15] = experiment: Induction of apoptosis in human MGC803 cells assessed as cell rounding up to 0.5 uM after 48 hrs by Hoechst 33258 staining based fluorescence microscopic method; format: functional
# How it was run: (§3)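 About 2×10^5 MGC-803 cells per well were treated after attachment with increasing compound concentrations for 48 h. They were fixed and stained with 20 µg/mL Hoechst-33258 for 30 min in the dark, then PBS-washed three times and viewed by fluorescence microscopy under UV excitation. Apoptotic cells were scored by nuclear condensation and fragmentation.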
# MGC-803 [16] = experiment: Induction of apoptosis in human MGC803 cells assessed as chromatin shrinkage up to 0.5 uM after 48 hrs by Hoechst 33258 staining based fluorescence microscopic method; format: functional, cell-based; how it was run: as §3
# MGC-803 [17] = experiment: Induction of apoptosis in human MGC803 cells assessed as formation of apoptotic bodies up to 0.5 uM after 48 hrs by Hoechst 33258 staining based fluorescence microscopic method; format: functional, cell-based; how it was run: as §3
# MGC-803 [18] = experiment: Induction of apoptosis in human MGC803 cells after 48 hrs by Annexin-V/propidium iodide staining based flow cytometric analysis; format: functional, cell-based
# MGC-803 [19] = experiment: Induction of apoptosis in human MGC803 cells assessed as early apoptotic cells at 0.1 uM after 48 hrs by Annexin-V/propidium iodide staining based flow cytometric analysis (reference value: 3.4%); format: functional
# MGC-803 [20] = experiment: Induction of apoptosis in human MGC803 cells assessed as late apoptotic cells at 0.1 uM after 48 hrs by Annexin-V/propidium iodide staining based flow cytometric analysis (reference value: 0.3%); format: functional
# MGC-803 [21] = experiment: Induction of apoptosis in human MGC803 cells assessed as necrotic cells at 0.1 uM after 48 hrs by Annexin-V/propidium iodide staining based flow cytometric analysis (reference value: 0.1%); format: functional
# MGC-803 [22] = experiment: Induction of apoptosis in human MGC803 cells assessed as viable cells at 0.1 uM after 48 hrs by Annexin-V/propidium iodide staining based flow cytometric analysis (reference value: 96.1%); format: functional; settings: MGC-803, 48 h, read-out: Activity
# MGC-803 [23] = experiment: Induction of apoptosis in human MGC803 cells assessed as early apoptotic cells at 0.25 uM after 48 hrs by Annexin-V/propidium iodide staining based flow cytometric analysis (reference value: 3.4%); format: functional
# MGC-803 [24] = experiment: Induction of apoptosis in human MGC803 cells assessed as late apoptotic cells at 0.25 uM after 48 hrs by Annexin-V/propidium iodide staining based flow cytometric analysis (reference value: 0.3%); format: functional
# MGC-803 [25] = experiment: Induction of apoptosis in human MGC803 cells assessed as necrotic cells at 0.25 uM after 48 hrs by Annexin-V/propidium iodide staining based flow cytometric analysis (reference value: 0.1%); format: functional
# MGC-803 [26] = experiment: Induction of apoptosis in human MGC803 cells assessed as viable cells at 0.25 uM after 48 hrs by Annexin-V/propidium iodide staining based flow cytometric analysis (reference value: 96.1%); format: functional; settings: MGC-803, 48 h, read-out: Activity
# MGC-803 [27] = experiment: Induction of apoptosis in human MGC803 cells assessed as early apoptotic cells at 0.5 uM after 48 hrs by Annexin-V/propidium iodide staining based flow cytometric analysis (reference value: 3.4%); format: functional
# MGC-803 [28] = experiment: Induction of apoptosis in human MGC803 cells assessed as late apoptotic cells at 0.5 uM after 48 hrs by Annexin-V/propidium iodide staining based flow cytometric analysis (reference value: 0.3%); format: functional
# MGC-803 [29] = experiment: Induction of apoptosis in human MGC803 cells assessed as necrotic cells at 0.5 uM after 48 hrs by Annexin-V/propidium iodide staining based flow cytometric analysis (reference value: 0.1%); format: functional
# MGC-803 [30] = experiment: Induction of apoptosis in human MGC803 cells assessed as viable cells at 0.5 uM after 48 hrs by Annexin-V/propidium iodide staining based flow cytometric analysis (reference value: 96.1%); format: functional; settings: MGC-803, 48 h, read-out: Activity
# MGC-803 [31] = experiment: Induction of apoptosis in human MGC803 cells assessed as up-regulation of Bax expression after 48 hrs by Western blot analysis; format: functional, cell-based; how it was run: as §2
# MGC-803 [32] = experiment: Induction of apoptosis in human MGC803 cells assessed as down regulation of Bcl-2 expression after 48 hrs by Western blot analysis; format: functional, cell-based; how it was run: as §2
# MGC-803 [33] = experiment: Antimigratory activity against human MGC803 cells after 48 hrs by wound healing assay; format: functional, cell-based
# How it was run: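 Confluent monolayers were scratched with a sterile pipette tip and PBS-washed. Cells were then cultured in medium containing only 1% FBS with varied compound concentrations for 48 h. Wounds were photographed under an inverted microscope at 0 h and 48 h.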
# MGC-803 [34] = experiment: Antimigratory activity against human MGC803 cells after 48 hrs by Hoechst 33258 staining based transwell assay; format: functional, cell-based
# How it was run: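 This was a transwell migration set-up. MGC-803 cells in medium with 1% FBS and varied compound concentrations went into the upper chamber, with 20% FBS medium below. After 48 h, chambers were PBS-washed and migrated cells were methanol-fixed. They were stained with 20 µg/mL Hoechst-33258 for 30 min in the dark and imaged on a high-content system.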
# MGC-803 [35] = experiment: Anti-invasive activity against human MGC803 cells after 48 hrs by Hoechst 33258 staining based matrigel coated transwell assay; format: functional, cell-based
# How it was run: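 This was an invasion variant of the transwell assay, with the upper chamber precoated with Matrigel. MGC-803 cells in 1% FBS medium with varied compound concentrations were placed above 20% FBS medium. After 48 h, cells were methanol-fixed, stained with 20 µg/mL Hoechst-33258 for 30 min in the dark, and imaged.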
# MGC-803 [36] = experiment: Antiproliferative activity against human MGC803 cells after 24 hrs by MTT assay; format: functional, cell-based; settings: MGC-803, 24 h
# MGC-803 [37] = experiment: Antiproliferative activity against human MGC803 cells after 48 hrs by MTT assay; format: functional, cell-based; settings: MGC-803, 48 h
# MGC-803 [38] = experiment: Cell cycle arrest in human MGC803 cells assessed as accumulation at S phase after 48 hrs by propidium iodide staining-based flow cytometric method; format: functional
smiles,measurement,setting,value
Oc1ccc(Cl)cc1/C=N/NC(=S)N1CCOCC1,IC50,MGC-803 [1],16.3 µM
same,IC50,SMMC-7721,35.3 µM
same,IC50,MCF7,> 64 µM
C/C(=N\NC(=S)Nc1ccccc1)c1cc(Cl)ccc1O,Activity,MGC-803 [2],57.45%
same,IC50,MGC-803 [1],0.93 µM
same,IC50,SMMC-7721,19.2 µM
same,IC50,MCF7,9.99 µM
same,IC50,GES1,27.9 µM
same,Ratio IC50,MGC-803 [3],10
same,Activity,MGC-803 [4],Active
same,Activity,MGC-803 [5],32.82%
same,Activity,MGC-803 [6],9.73%
same,Activity,MGC-803 [7],53.93%
same,Activity,MGC-803 [8],46.07%
same,Activity,MGC-803 [9],0%
same,Activity,MGC-803 [10],48.15%
same,Activity,MGC-803 [11],51.85%
same,Activity,MGC-803 [12],0%
same,Activity,MGC-803 [13],Active
same,Activity,MGC-803 [14],Active
same,Activity,MGC-803 [15],Active
same,Activity,MGC-803 [16],Active
same,Activity,MGC-803 [17],Active
same,Activity,MGC-803 [18],Dose-dependent effect
same,Activity,MGC-803 [19],10.5%
same,Activity,MGC-803 [20],0.4%
same,Activity,MGC-803 [21],0.1%
same,viability at 0.1 µM,MGC-803 [22],89%
same,Activity,MGC-803 [23],15.1%
same,Activity,MGC-803 [24],1.3%
same,Activity,MGC-803 [25],0.2%
same,viability at 0.25 µM,MGC-803 [26],83.5%
same,Activity,MGC-803 [27],30%
same,Activity,MGC-803 [28],2.3%
same,Activity,MGC-803 [29],0.3%
same,viability at 0.5 µM,MGC-803 [30],67.4%
same,Activity,MGC-803 [31],Dose-dependent effect
same,Activity,MGC-803 [32],Dose-dependent effect
same,Activity,MGC-803 [33],Dose-dependent effect
same,Activity,MGC-803 [34],Dose-dependent effect
same,Activity,MGC-803 [35],Dose-dependent effect
same,IC50,MGC-803 [36],> 64 µM
same,IC50,MGC-803 [37],9.22 µM
same,Activity,MGC-803 [38],Dose-dependent effect
Oc1ccc2ccccc2c1/C=N/NC(=S)N1CCOCC1,IC50,MGC-803 [1],> 64 µM
same,IC50,SMMC-7721,44.9 µM
same,IC50,MCF7,> 64 µM
C/C(=N\NC(=S)N1CCOCC1)c1cc(Cl)ccc1O,IC50,MGC-803 [1],3.06 µM
same,IC50,SMMC-7721,> 64 µM
same,IC50,MCF7,29.2 µM
